What was measured:
Type in all cases: functional
OVCAR-5 [1] = test: Growth inhibition of human OVCAR5 cells at 10 uM after 48 hrs by sulforhodamine B assay; details: OVCAR-5, 48 h, read-out: GI
In short: (§1)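 NCI one-dose primary screen at 10 (printed mM) across the 60-line panel. Cells in RPMI 1640 with 5% FBS and 2 mM L-glutamine, plated at 5000–40,000 cells/well and incubated 24 h before dosing. Exposure 48 h at 37 °C, 5% CO2. Adherent cells were fixed with cold TCA, suspension cells fixed after settling. SRB stain, absorbance 515 nm. Reported as percent growth of treated cells relative to control.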

SNB-19 = test: Cytotoxicity against human SNB19 cells after 48 hrs by sulforhodamine B assay; details: SNB-19, 48 h
In short: (§2)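 NCI 60-panel screen. Cells were grown in RPMI 1640 with 5% FBS and L-glutamine and plated at 5000–40,000 cells/well according to doubling time. They were preincubated 24 h at 37 °C, 5% CO2, then exposed 48 h to five 10-fold dilutions. Adherent cells were fixed with cold TCA, final 10%; suspension cells were fixed after settling. Cells were stained with 0.4% SRB and read at 515 nm. Tz/C/Ti growth curves gave GI50, TGI and LC50.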

KM12 = test: Growth inhibition of human KM12 cells at 10 uM after 48 hrs by sulforhodamine B assay; details: KM12, 48 h, read-out: GI; in short: as §1
NCI-H226 = test: Cytotoxicity against human NCI-H226 cells after 48 hrs by sulforhodamine B assay; details: NCI-H226, 48 h; in short: as §2
MOLT-4 = test: Cytotoxicity against human MOLT4 cells after 48 hrs by sulforhodamine B assay; details: MOLT-4, 48 h; in short: as §2
A498 [2] = test: Growth inhibition of human A498 cells at 10 uM after 48 hrs by sulforhodamine B assay; details: A498, 48 h, read-out: GI; in short: as §1
UACC-257 [3] = test: Growth inhibition of human UACC257 cells at 10 uM after 48 hrs by sulforhodamine B assay; details: UACC-257, 48 h, read-out: GI
In short: (§3)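 NCI-60 single-dose screen. Cells grown in RPMI 1640 with 5% FBS and L-glutamine, plated at 5000–40,000 cells/well by doubling time, and preincubated 24 h at 37 °C, 5% CO2. Compound stocks in DMSO, added at one concentration, then incubated 48 h. Adherent cells fixed with cold TCA (10% final), stained with 0.4% SRB, dye solubilized in 10 mM Tris base, A515 read. Reported as percent growth relative to untreated control.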

RXF 393 = test: Cytotoxicity against human RXF393 cells after 48 hrs by sulforhodamine B assay; details: RXF 393, 48 h; in short: as §2
SK-OV-3 = test: Cytotoxicity against human SKOV3 cells after 48 hrs by sulforhodamine B assay; details: SK-OV-3, 48 h; in short: as §2
SR = test: Cytotoxicity against human SR cells after 48 hrs by sulforhodamine B assay; in short: as §2
TK-10 = test: Cytotoxicity against human TK10 cells after 48 hrs by sulforhodamine B assay; details: TK-10, 48 h
In short: (§4)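 NCI 60 panel five-dose screen. Cells in RPMI 1640 with 5% FBS and 2 mM L-glutamine, plated at 5000–40,000 cells/well and preincubated 24 h. Compounds were tested at five 10-fold concentrations (0.01–100) for 48 h at 37 °C, 5% CO2. Cells were fixed with TCA and stained with SRB, absorbance 515 nm. GI50, TGI and LC50 were taken from % growth curves against time-zero and control.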

PC-3 = test: Cytotoxicity against human PC3 cells after 48 hrs by sulforhodamine B assay; details: PC-3, 48 h; in short: as §2
OVCAR-5 [4] = test: Cytotoxicity against human OVCAR5 cells after 48 hrs by sulforhodamine B assay; details: OVCAR-5, 48 h; in short: as §2
MCF7 = test: Cytotoxicity against human MCF7 cells after 48 hrs by sulforhodamine B assay; details: MCF7, 48 h; in short: as §2
SN12C = test: Growth inhibition of human SN12C cells at 10 uM after 48 hrs by sulforhodamine B assay; details: read-out: GI; in short: as §3
SNB-75 [5] = test: Cytotoxicity against human SNB75 cells after 48 hrs by sulforhodamine B assay; details: SNB-75, 48 h; in short: as §2
OVCAR-4 = test: Cytotoxicity against human OVCAR4 cells after 48 hrs by sulforhodamine B assay; details: OVCAR-4, 48 h; in short: as §2
SNB-75 [6] = test: Growth inhibition of human SNB75 cells at 10 uM after 48 hrs by sulforhodamine B assay; details: SNB-75, 48 h, read-out: GI; in short: as §3
[7] = Growth inhibition of human Hs 578T cells at 10 uM after 48 hrs by sulforhodamine B assay; details: read-out: GI; in short: as §1
HCT-116 = test: Growth inhibition of human HCT116 cells at 10 uM after 48 hrs by sulforhodamine B assay; details: HCT-116, 48 h, read-out: GI; in short: as §1
UO-31 = test: Growth inhibition of human UO31 cells at 10 uM after 48 hrs by sulforhodamine B assay; details: UO-31, 48 h, read-out: GI; in short: as §3
UACC-257 [8] = test: Cytotoxicity against human UACC257 cells after 48 hrs by sulforhodamine B assay; details: UACC-257, 48 h; in short: as §4
NCI/ADR-RES = test: Growth inhibition of human NCI/ADR-RES cells at 10 uM after 48 hrs by sulforhodamine B assay; details: read-out: GI; in short: as §1
NCI-H460 = test: Growth inhibition of human NCI-H460 cells at 10 uM after 48 hrs by sulforhodamine B assay; details: NCI-H460, 48 h, read-out: GI; in short: as §1
NCI-H522 = test: Growth inhibition of human NCI-H522 cells at 10 uM after 48 hrs by sulforhodamine B assay; details: NCI-H522, 48 h, read-out: GI; in short: as §1
SW-620 = test: Growth inhibition of human SW620 cells at 10 uM after 48 hrs by sulforhodamine B assay; details: SW-620, 48 h, read-out: GI; in short: as §3
M14 = test: Cytotoxicity against human M14 cells after 48 hrs by sulforhodamine B assay; details: M14, 48 h; in short: as §2
A498 [9] = test: Cytotoxicity against human A498 cells after 48 hrs by sulforhodamine B assay; details: A498, 48 h; in short: as §2
[10] = read-out: LC50 (the source's name)

O=C(CCc1nnc(-c2ccc(Cl)cc2Cl)o1)c1nc2ccccc2[nH]1
inhibition of growth at 10 µM (OVCAR-5 [1]): 18.9% | GI50 (SNB-19): 17.4 µM | TGI (SNB-19): 100 µM | CC50 (SNB-19; [10]): 100 µM | inhibition of growth at 10 µM (KM12): 71.3% | GI50 (NCI-H226): 6.66 µM | TGI (NCI-H226): 31.2 µM | CC50 (NCI-H226; [10]): 100 µM | GI50 (MOLT-4): 4.07 µM | TGI (MOLT-4): 25.8 µM | CC50 (MOLT-4; [10]): 100 µM | inhibition of growth at 10 µM (A498 [2]): 41.6% | inhibition of growth at 10 µM (UACC-257 [3]): 21.4% | GI50 (RXF 393): 4.3 µM | TGI (RXF 393): 49.7 µM | CC50 (RXF 393; [10]): 100 µM | GI50 (SK-OV-3): 4.6 µM | TGI (SK-OV-3): 30.5 µM | CC50 (SK-OV-3; [10]): 100 µM | GI50 (SR): 2.63 µM | TGI (SR): 15.2 µM | CC50 (SR; [10]): 100 µM | GI50 (TK-10): 16.4 µM | TGI (TK-10): 100 µM | CC50 (TK-10; [10]): 100 µM | GI50 (PC-3): 3.71 µM | TGI (PC-3): 100 µM | CC50 (PC-3; [10]): 100 µM | GI50 (OVCAR-5 [4]): 7.82 µM | TGI (OVCAR-5 [4]): 100 µM | CC50 (OVCAR-5 [4]; [10]): 100 µM | GI50 (MCF7): 4.57 µM | TGI (MCF7): 100 µM | CC50 (MCF7; [10]): 100 µM | inhibition of growth at 10 µM (SN12C): 38.8% | GI50 (SNB-75 [5]): 18.7 µM | CC50 (SNB-75 [5]; [10]): 100 µM | GI50 (OVCAR-4): 5.93 µM | TGI (OVCAR-4): 100 µM | CC50 (OVCAR-4; [10]): 100 µM | inhibition of growth at 10 µM (SNB-75 [6]): 36.6% | inhibition of growth at 10 µM [7]: 17.7% | inhibition of growth at 10 µM (HCT-116): 77.9% | inhibition of growth at 10 µM (UO-31): 48% | GI50 (UACC-257 [8]): 13.7 µM | TGI (UACC-257 [8]): 44.4 µM | CC50 (UACC-257 [8]; [10]): 100 µM | inhibition of growth at 10 µM (NCI/ADR-RES): 36.7% | inhibition of growth at 10 µM (NCI-H460): 22.7% | inhibition of growth at 10 µM (NCI-H522): 50.2% | inhibition of growth at 10 µM (SW-620): 64.2% | GI50 (M14): 5.86 µM | TGI (M14): 31.5 µM | CC50 (M14; [10]): 100 µM | GI50 (A498 [9]): 1.53 µM | TGI (A498 [9]): 10.1 µM | CC50 (A498 [9]; [10]): 100 µM

Source: ChEMBL document CHEMBL2040797, “Synthesis of benzimidazoles bearing oxadiazole nucleus as anticancer agents” (2012)
